Results from ChEMBL document CHEMBL4359879, “Synthesis and evaluation of 2-carboxy indole derivatives as potent and selective anti-leukemic agents” (Eur J Med Chem, 2019).
The source made the active and inactive calls. The rule behind the calls is not given here.

Columns and labels:
HL-60 [1] = experiment: Effect on human HL60 cells assessed as fold change in ANKRD36 gene expression at 1.085 uM incubated for 6 hrs by microarray-based method; assay type: functional
Method in brief: (§1)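 HL60 cells were treated in triplicate with 1.085 µM or vehicle for 6 h. Total RNA was extracted with on-column DNase treatment and profiled on expression arrays.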

HL-60 [2] = experiment: Effect on human HL60 cells assessed as fold change in SPATA7 gene expression at 1.085 uM incubated for 6 hrs by microarray-based method; assay type: functional; method in brief: as §1
RS4-11 [3] = experiment: Effect on human RS4:11 cells assessed as increase in p53 protein expression at 300 nM incubated for 15 to 360 mins by Western blot analysis; assay type: functional, cell-based
Method in brief: (§2)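 Leukemia cells (RS4;11, CEM, HL60) treated with 300 nM for 0, 15, 30, 60 and 360 min. Western blotting for β-tubulin and p53, with lamin B1 as loading control and chemiluminescent detection.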

Tubulin (Homo sapiens) [4] = biological target: T1, Tubulin (Homo sapiens) (UniProt P68371+Q9H4B7+P0DPH7+P68366+Q13509+Q71U36+P04350+Q3ZCM7+P07437+P68363+Q9BQE3+Q6PEY2+Q13885+Q9BVA1+Q9BUF5); experiment: Induction of microtubule network depolymerization in human HeLa cells assessed as formation of abnormal chromosomal segregation at 500 nM incubated for 18 hrs by DAPI staining based fluorescence microscopic method; assay type: cell-based
Method in brief: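 HeLa cells (100,000/mL) cultured overnight on glass-bottom dishes, then exposed to 500 nM or 1 μM, or DMSO, for 18 h. Permeabilized (0.5% Triton X-100) and fixed (3.7% formaldehyde). Stained overnight at 4 °C with anti-β-tubulin, then Alexa Fluor 647 secondary for 1 h at room temperature, and DAPI 1 μg/mL for 10 min. Examined by fluorescence microscopy.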

RS4-11 [5] = experiment: Induction of DNA damage in human RS4:11 cells assessed as accumulation of cells at sub G2 phase at 300 nM incubated for 18 hrs in presence of H2AX antibody by immunofluorescent staining based flow cytometric analysis relative to control; assay type: functional
Method in brief: (§3)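 RS4;11 cells treated with 300 nM or DMSO vehicle for 18 h, then pulsed with 10 μM BrdU for 1 h. Harvested cells immunostained for BrdU/PI (cell cycle), γH2AX (DNA damage) and PARP (apoptosis). Multicolor flow cytometry gated G1, sub-G2-like, G2/M and sub-G0/G1 populations.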

HL-60 [6] = experiment: Effect on human HL60 cells assessed as fold change in ITPR3 gene expression at 1.085 uM incubated for 6 hrs by microarray-based method; assay type: functional; method in brief: as §1
HL-60 [7] = experiment: Effect on human HL60 cells assessed as fold change in HRH1 gene expression at 1.085 uM incubated for 6 hrs by microarray-based method; assay type: functional; method in brief: as §1
HL-60 [8] = experiment: Induction of differentiation in human HL60 cells assessed as increase in CD11b positive cells at EC50 to EC90 incubated for 24 hrs by 7-AAD staining-based flow cytometric analysis; assay type: functional, cell-based
Method in brief: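 Vitamin D3 at 100 nM and ATRA at 2 μM served as positive controls. Stained with APC anti-CD11b and PE anti-CD14 for 30 min at 4 °C, then 7-AAD.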

HL-60 [9] = experiment: Effect on human HL60 cells assessed as fold change in TAF15 gene expression at 1.085 uM incubated for 6 hrs by microarray-based method; assay type: functional; method in brief: as §1
HL-60 [10] = experiment: Effect on human HL60 cells assessed as fold change in PHF20L1 gene expression at 1.085 uM incubated for 6 hrs by microarray-based method; assay type: functional; method in brief: as §1
RS4-11 [11] = experiment: Antitumor activity against human RS4:11 cells xenografted in NOD/SCID mouse assessed as increase in survival at 10 mg/kg, ip administrated 5 times per week; assay type: functional, organism-based
Method in brief: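 Ten million RS4;11 cells were injected into the tail vein of unconditioned NOD/SCID mice. Engraftment was tracked by flow cytometry of human versus mouse CD45 in ficoll-isolated blood. When human CD45+ cells reached ≥1.5% in half of the mice, animals were randomized (n=5 per group) to vehicle (1% PVP, 4% DMSO, 95% PBS) or 10 mg/kg ip, 5x per week until death. Groups were compared by Kaplan-Meier curves and log-rank test.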

HL-60 [12] = experiment: Effect on human HL60 cells assessed as fold change in NMNAT1 gene expression at 1.085 uM incubated for 6 hrs by microarray-based method; assay type: functional; method in brief: as §1
HL-60 [13] = experiment: Effect on human HL60 cells assessed as fold change in NCBP2-AS2 gene expression at 1.085 uM incubated for 6 hrs by microarray-based method; assay type: functional; method in brief: as §1
RS4-11 [14] = experiment: Induction of DNA damage in human RS4:11 cells assessed as accumulation of cells at G2 phase at 300 nM incubated for 18 hrs in presence of H2AX antibody by immunofluorescent staining based flow cytometric analysis relative to control; assay type: functional; method in brief: as §3
HL-60 [15] = experiment: Induction of cell cycle arrest in human HL60 cells assessed as accumulation of cells at G2/M phase at EC50 incubated for 12 hrs by PI staining based flow cytometric analysis (reference value: 23.0%); assay type: functional
HL-60 [16] = experiment: Effect on human HL60 cells assessed as fold change in MOB2 gene expression at 1.085 uM incubated for 6 hrs by microarray-based method; assay type: functional; method in brief: as §1
HL-60 [17] = experiment: Effect on human HL60 cells assessed as fold change in C14orf180 gene expression at 1.085 uM incubated for 6 hrs by microarray-based method; assay type: functional; method in brief: as §1
HL-60 [18] = experiment: Effect on human HL60 cells assessed as fold change in ZNF79 gene expression at 1.085 uM incubated for 6 hrs by microarray-based method; assay type: functional
HL-60 [19] = experiment: Effect on human HL60 cells assessed as fold change in GBP3 gene expression at 1.085 uM incubated for 6 hrs by microarray-based method; assay type: functional; method in brief: as §1
HL-60 [20] = experiment: Effect on human HL60 cells assessed as fold change in LSMEM1 gene expression at 1.085 uM incubated for 6 hrs by microarray-based method; assay type: functional; method in brief: as §1
HL-60 [21] = experiment: Effect on human HL60 cells assessed as fold change in RAB39B gene expression at 1.085 uM incubated for 6 hrs by microarray-based method; assay type: functional; method in brief: as §1
Tubulin (Homo sapiens) [22] = biological target: T1, Tubulin (Homo sapiens); experiment: Inhibition of tubulin polymerization in human RS4:11 cells at 300 nM by Western blot analysis; assay type: cell-based; conditions: TDE = time-dependent effect; method in brief: as §2
HL-60 [23] = experiment: Effect on human HL60 cells assessed as fold change in ATP6AP1L gene expression at 1.085 uM incubated for 6 hrs by microarray-based method; assay type: functional; method in brief: as §1
HL-60 [24] = experiment: Effect on human HL60 cells assessed as fold change in PPP1R1A gene expression at 1.085 uM incubated for 6 hrs by microarray-based method; assay type: functional; method in brief: as §1
HL-60 [25] = experiment: Effect on human HL60 cells assessed as fold change in IPO13 gene expression at 1.085 uM incubated for 6 hrs by microarray-based method; assay type: functional; method in brief: as §1
HL-60 [26] = experiment: Effect on human HL60 cells assessed as fold change in ARL17B gene expression at 1.085 uM incubated for 6 hrs by microarray-based method; assay type: functional; method in brief: as §1
HL-60 [27] = experiment: Effect on human HL60 cells assessed as fold change in MIR4658 gene expression at 1.085 uM incubated for 6 hrs by microarray-based method; assay type: functional; method in brief: as §1

For COC(=O)c1[nH]c2cc(OC)ccc2c1-c1ccc(C(F)(F)F)cc1, the “fold change (FC)” value (HL-60 [1]) was 1.54, the “fold change (FC)” value (HL-60 [2]) was 1.56 and the Activity (RS4-11 [3]) was “Active”. For the same compound, the Activity (Tubulin (Homo sapiens) [4]) was “Active”, the Activity (RS4-11 [5]) was 2.3% and the “fold change (FC)” value (HL-60 [6]) was 1.57. The “fold change (FC)” value (HL-60 [7]) was 1.51, the Activity (HL-60 [8]) was “Active” and the “fold change (FC)” value (HL-60 [9]) was 1.75. The “fold change (FC)” value (HL-60 [10]) was 1.56, the Activity (RS4-11 [11]) was “Active” and the “fold change (FC)” value (HL-60 [12]) was 1.5. For the same compound, the “fold change (FC)” value (HL-60 [13]) was -1.58, the Activity (RS4-11 [14]) was 6.9% and the Activity (HL-60 [15]) was 48%. The “fold change (FC)” value (HL-60 [16]) was -1.79, the “fold change (FC)” value (HL-60 [17]) was 1.56 and the “fold change (FC)” value (HL-60 [18]) was -1.88. For the same compound, the “fold change (FC)” value (HL-60 [19]) was -1.62, the “fold change (FC)” value (HL-60 [20]) was -1.69 and the “fold change (FC)” value (HL-60 [21]) was -1.53. The inhibition (Tubulin (Homo sapiens) [22]) was “Tde”, the “fold change (FC)” value (HL-60 [23]) was -1.53 and the “fold change (FC)” value (HL-60 [24]) was -1.7. For the same compound, the “fold change (FC)” value (HL-60 [25]) was 1.8, the “fold change (FC)” value (HL-60 [26]) was -1.5 and the “fold change (FC)” value (HL-60 [27]) was -1.72.
